# Measured values published in ChEMBL document CHEMBL4371041, “Synthesis and evaluation of thieno[3,2-d]pyrimidine derivatives as novel FMS inhibitors” (Bioorg Med Chem Lett, 2019).
# Experiments:
# MDA-MB-231 [1] = assay: Inhibition of paclitaxel-induced FMS expression in human MDA-MB-231 cells by Western blot analysis; assay type: functional, cell-based
# [2] = molecular target: Tyrosine-protein kinase receptor UFO (Homo sapiens) (UniProt P30530); assay: Inhibition of recombinant human N-terminal His6-tagged Axl (473 to end residues) expressed in baculovirus infected Sf21 insect cells at 1 uM using Axltide as substrate in presence of [gamma-33P]-ATP or [gamma-32P]-ATP relative to control
# [3] = molecular target: Voltage-gated inwardly rectifying potassium channel KCNH2 (Homo sapiens, UniProt Q12809); assay: Displacement of Tracer Red from human ERG by fluorescence polarization assay
# Chain of Voltage-gated inwardly rectifying potassium channel KCNH2 (Q12809 whole entry): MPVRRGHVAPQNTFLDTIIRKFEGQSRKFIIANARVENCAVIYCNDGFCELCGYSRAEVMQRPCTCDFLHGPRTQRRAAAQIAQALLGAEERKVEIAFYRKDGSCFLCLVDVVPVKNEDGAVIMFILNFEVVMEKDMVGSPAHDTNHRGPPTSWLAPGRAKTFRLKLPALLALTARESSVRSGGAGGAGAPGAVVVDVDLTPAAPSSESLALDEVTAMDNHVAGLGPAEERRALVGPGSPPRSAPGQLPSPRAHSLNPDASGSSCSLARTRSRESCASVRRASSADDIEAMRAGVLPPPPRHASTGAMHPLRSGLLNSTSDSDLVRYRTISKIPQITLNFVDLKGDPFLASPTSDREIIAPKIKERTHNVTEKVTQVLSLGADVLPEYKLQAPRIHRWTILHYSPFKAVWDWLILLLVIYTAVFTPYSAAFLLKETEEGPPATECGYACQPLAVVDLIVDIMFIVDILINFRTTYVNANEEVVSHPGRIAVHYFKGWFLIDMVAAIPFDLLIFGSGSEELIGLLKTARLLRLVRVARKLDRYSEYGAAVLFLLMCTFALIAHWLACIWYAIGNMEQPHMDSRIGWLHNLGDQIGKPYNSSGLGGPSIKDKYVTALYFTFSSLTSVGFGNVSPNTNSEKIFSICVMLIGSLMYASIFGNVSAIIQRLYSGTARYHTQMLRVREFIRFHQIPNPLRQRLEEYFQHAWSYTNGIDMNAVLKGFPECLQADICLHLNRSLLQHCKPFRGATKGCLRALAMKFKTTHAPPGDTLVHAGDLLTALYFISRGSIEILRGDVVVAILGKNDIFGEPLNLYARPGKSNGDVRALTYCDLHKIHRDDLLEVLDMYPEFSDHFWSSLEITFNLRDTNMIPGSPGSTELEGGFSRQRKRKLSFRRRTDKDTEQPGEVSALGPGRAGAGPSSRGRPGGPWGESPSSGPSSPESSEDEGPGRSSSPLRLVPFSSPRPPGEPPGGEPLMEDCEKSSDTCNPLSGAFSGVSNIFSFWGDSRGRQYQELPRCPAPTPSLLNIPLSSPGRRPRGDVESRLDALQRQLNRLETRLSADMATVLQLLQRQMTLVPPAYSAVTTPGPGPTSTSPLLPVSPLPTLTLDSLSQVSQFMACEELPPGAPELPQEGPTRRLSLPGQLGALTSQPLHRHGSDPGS
# Cytochrome P450 1A2 = Cytochrome P450 1A2 (Homo sapiens, UniProt P05177); assay: Inhibition of CYP1A2 in human liver microsomes by LC-MS/MS analysis; assay type: ADME
# In short: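 Reversible CYP inhibition measured in human liver microsomes; metabolite formation quantified by LC/MS/MS.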
# [4] = molecular target: RAF proto-oncogene serine/threonine-protein kinase (Homo sapiens, UniProt P04049, Y340D/Y341D); assay: Inhibition of recombinant human N-terminal GST-tagged c-RAF Y340D/Y341D double mutant (306 to 648 residues) expressed in baculovirus infected Sf21 insect cells using MEK1(K97R) as substrate in presence of [gamma-33P]-ATP or [gamma-32P]-ATP
# Chain of RAF proto-oncogene serine/threonine-protein kinase (P04049 whole entry Y340D/Y341D, the tested form may be a part): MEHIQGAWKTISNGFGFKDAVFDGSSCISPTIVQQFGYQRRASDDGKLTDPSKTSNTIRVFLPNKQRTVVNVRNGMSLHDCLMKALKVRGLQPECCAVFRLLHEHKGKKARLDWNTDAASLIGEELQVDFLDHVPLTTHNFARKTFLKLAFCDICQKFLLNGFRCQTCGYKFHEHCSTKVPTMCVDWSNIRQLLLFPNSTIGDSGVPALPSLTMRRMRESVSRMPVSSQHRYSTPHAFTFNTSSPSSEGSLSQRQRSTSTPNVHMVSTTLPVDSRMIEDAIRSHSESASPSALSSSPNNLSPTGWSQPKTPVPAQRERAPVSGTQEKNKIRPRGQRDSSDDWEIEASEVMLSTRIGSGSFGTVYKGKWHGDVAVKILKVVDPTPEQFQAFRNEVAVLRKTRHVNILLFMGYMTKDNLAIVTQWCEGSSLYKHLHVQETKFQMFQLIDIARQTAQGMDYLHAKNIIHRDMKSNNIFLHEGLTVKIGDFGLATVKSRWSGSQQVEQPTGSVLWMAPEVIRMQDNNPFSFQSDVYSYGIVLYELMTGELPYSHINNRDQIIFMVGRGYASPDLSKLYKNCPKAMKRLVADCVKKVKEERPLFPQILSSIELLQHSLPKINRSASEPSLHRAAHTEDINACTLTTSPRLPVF
# [5] = molecular target: Epidermal growth factor receptor (Homo sapiens) (UniProt P00533); assay: Inhibition of recombinant human N-terminal GST-tagged EGFR (696 to end residues) expressed in baculovirus infected Sf21 insect cells at 1 uM using Angiotensin2 peptide as substrate in presence of [gamma-33P]-ATP or [gamma-32P]-ATP relative to control
# [6] = molecular target: Vascular endothelial growth factor receptor 2 (Homo sapiens, UniProt P35968); assay: Inhibition of recombinant human N-terminal His6-tagged KDR (790 to end residues) expressed in baculovirus infected Sf21 insect cells at 1 uM using MBP as substrate in presence of [gamma-33P]-ATP or [gamma-32P]-ATP relative to control
# [7] = molecular target: Proto-oncogene tyrosine-protein kinase Src (Homo sapiens) (UniProt P12931); assay: Inhibition of recombinant human N-terminal His6-tagged Src (1 to 530 residues) expressed in baculovirus infected Sf21 insect cells at 1 uM in presence of [gamma-33P]-ATP or [gamma-32P]-ATP relative to control
# Chain of Proto-oncogene tyrosine-protein kinase Src (Homo sapiens) (P12931 2-536 limits assumed): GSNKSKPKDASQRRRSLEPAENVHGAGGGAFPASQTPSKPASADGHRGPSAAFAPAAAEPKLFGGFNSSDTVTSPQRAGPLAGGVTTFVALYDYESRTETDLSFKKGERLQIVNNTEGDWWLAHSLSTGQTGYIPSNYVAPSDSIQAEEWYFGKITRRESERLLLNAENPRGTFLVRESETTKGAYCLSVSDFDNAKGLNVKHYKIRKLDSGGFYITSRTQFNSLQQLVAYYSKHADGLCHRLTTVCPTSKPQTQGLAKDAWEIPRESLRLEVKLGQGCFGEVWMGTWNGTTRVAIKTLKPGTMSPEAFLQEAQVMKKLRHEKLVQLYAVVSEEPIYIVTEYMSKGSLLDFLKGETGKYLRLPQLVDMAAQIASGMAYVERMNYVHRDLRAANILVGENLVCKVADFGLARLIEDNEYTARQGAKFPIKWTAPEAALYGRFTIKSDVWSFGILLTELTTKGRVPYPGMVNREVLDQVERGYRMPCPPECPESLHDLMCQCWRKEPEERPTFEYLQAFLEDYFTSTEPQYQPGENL
# [8] = Oral bioavailability in CD-1 mouse at 10 mg/kg; assay type: ADME, organism-based; details: in vivo
# MDA-MB-231 [9] = assay: Antiinvasive activity against human MDA-MB-231 cells after 72 hrs by luciferase reporter-based matrigel-coated transwell assay; assay type: functional, cell-based
# In short: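 Invasion of luciferase-expressing MDA-MB-231 cells assessed in a system including RAW264.7 mouse macrophages, across a dose range including 1 μM; invasion read by luciferase signal relative to untreated control.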
# [10] = molecular target: Ribosomal protein S6 kinase alpha-1 (Homo sapiens) (UniProt Q15418); assay: Inhibition of RSK1 (unknown origin) at 1 uM in presence of [gamma-33P]-ATP or [gamma-32P]-ATP relative to control
# [11] = molecular target: Glycogen synthase kinase-3 alpha (Homo sapiens) (UniProt P49840); assay: Inhibition of recombinant human N-terminal His6-tagged GSK3alpha (2 to end residues) expressed in baculovirus infected Sf21 insect cells at 1 uM using GSK3 substrate in presence of [gamma-33P]-ATP or [gamma-32P]-ATP relative to control
# Chain of Glycogen synthase kinase-3 alpha (Homo sapiens) (P49840 2-483 limits assumed): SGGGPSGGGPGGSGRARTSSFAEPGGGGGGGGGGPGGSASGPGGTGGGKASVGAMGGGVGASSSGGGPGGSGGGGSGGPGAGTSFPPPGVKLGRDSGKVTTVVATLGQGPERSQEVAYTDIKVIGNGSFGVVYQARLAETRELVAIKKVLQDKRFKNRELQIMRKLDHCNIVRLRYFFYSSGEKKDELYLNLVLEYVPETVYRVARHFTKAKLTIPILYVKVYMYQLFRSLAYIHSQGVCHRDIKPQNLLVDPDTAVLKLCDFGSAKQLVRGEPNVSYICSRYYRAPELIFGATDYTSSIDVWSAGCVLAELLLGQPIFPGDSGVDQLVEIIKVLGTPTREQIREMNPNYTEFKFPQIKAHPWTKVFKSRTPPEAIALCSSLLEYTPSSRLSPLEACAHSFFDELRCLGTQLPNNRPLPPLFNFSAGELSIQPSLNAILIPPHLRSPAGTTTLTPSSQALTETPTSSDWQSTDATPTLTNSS
# [12] = molecular target: Mast/stem cell growth factor receptor Kit (Homo sapiens) (UniProt P10721); assay: Inhibition of recombinant human N-terminal GST-tagged c-Kit (544 to end residues) expressed in baculovirus infected Sf21 insect cells at 1 uM using Poly (Glu4-Tyr) (4:1) as substrate in presence of [gamma-33P]-ATP or [gamma-32P]-ATP relative to control
# [13] = Half life in CD-1 mouse at 3 mg/kg, iv; assay type: ADME, organism-based; details: in vivo
# [14] = molecular target: Maternal embryonic leucine zipper kinase (Homo sapiens, UniProt Q14680); assay: Inhibition of recombinant human N-terminal GST-tagged MELK (1 to 340 residues) expressed in baculovirus infected Sf21 insect cells at 1 uM using KKLNRTLSFAEPG as substrate in presence of [gamma-33P]-ATP or [gamma-32P]-ATP relative to control
# Chain of Maternal embryonic leucine zipper kinase (Q14680 whole entry, looked up, the tested form may be a part): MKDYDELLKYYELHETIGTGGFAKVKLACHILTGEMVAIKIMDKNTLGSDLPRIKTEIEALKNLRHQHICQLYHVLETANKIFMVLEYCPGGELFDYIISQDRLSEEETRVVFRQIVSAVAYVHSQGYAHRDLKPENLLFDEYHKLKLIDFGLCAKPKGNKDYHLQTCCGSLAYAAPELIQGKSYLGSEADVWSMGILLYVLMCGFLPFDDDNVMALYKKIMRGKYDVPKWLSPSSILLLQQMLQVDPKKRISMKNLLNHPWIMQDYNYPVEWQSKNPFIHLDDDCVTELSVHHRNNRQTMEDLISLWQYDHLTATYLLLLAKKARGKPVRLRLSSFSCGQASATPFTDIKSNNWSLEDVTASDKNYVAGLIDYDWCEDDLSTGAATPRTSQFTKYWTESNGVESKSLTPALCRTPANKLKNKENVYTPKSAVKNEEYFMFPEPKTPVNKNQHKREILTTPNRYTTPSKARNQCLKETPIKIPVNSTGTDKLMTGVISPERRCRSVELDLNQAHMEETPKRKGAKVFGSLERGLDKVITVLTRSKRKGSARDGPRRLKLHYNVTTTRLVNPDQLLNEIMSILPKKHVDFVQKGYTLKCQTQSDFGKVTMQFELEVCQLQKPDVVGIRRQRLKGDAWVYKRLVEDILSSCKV
# [15] = molecular target: NUAK family SNF1-like kinase 1 (Homo sapiens) (UniProt O60285); assay: Inhibition of recombinant human N-terminal His6-tagged ARK5 (2 to end residues) expressed in baculovirus infected Sf21 insect cells at 1 uM using CHKtide as substrate in presence of [gamma-33P]-ATP or [gamma-32P]-ATP relative to control
# [16] = molecular target: Tyrosine-protein kinase JAK3 (Homo sapiens) (UniProt P52333); assay: Inhibition of recombinant human N-terminal His6-tagged JAK3 (781 to end residues) expressed in baculovirus infected Sf21 insect cells at 1 uM using JAK3tide as substrate in presence of [gamma-33P]-ATP or [gamma-32P]-ATP relative to control
# [17] = molecular target: Ephrin type-B receptor 4 (Homo sapiens) (UniProt P54760); assay: Inhibition of recombinant human N-terminal His6-tagged EphB4 (561 to end residues) expressed in baculovirus infected Sf21 insect cells using poly (Glu, Tyr) (4:1) as substrate in presence of [gamma-33P]-ATP or [gamma-32P]-ATP relative to control; details: concentration not given here
# Chain of Ephrin type-B receptor 4 (Homo sapiens) (P54760 whole entry): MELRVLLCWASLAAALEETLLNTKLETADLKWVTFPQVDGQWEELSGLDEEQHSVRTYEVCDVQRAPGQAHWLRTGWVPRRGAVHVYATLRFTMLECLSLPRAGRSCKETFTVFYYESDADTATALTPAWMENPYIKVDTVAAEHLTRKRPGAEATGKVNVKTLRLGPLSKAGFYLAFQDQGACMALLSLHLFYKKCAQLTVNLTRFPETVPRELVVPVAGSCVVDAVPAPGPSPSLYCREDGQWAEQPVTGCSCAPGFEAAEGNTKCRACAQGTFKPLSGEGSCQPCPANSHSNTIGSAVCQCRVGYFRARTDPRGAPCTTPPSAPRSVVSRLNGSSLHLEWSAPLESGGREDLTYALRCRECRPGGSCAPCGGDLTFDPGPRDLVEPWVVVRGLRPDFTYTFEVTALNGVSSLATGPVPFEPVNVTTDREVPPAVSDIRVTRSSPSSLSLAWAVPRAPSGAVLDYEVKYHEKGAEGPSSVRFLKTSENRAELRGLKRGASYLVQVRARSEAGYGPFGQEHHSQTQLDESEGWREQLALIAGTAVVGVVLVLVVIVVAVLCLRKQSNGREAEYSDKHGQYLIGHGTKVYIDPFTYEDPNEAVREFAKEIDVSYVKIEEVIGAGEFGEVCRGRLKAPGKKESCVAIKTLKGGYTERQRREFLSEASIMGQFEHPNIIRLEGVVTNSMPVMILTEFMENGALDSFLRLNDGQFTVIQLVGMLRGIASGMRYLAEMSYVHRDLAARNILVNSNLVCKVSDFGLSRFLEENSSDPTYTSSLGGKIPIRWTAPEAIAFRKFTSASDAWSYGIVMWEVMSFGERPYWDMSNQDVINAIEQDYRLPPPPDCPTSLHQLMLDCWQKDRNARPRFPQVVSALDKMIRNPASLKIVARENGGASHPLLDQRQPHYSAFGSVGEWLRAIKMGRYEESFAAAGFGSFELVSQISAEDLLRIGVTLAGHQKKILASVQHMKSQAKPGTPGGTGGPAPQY
# [18] = molecular target: Tyrosine-protein kinase FRK (Homo sapiens) (UniProt P42685); assay: Inhibition of recombinant human N-terminal His6-tagged PTK5 (218 to end residues) expressed in baculovirus infected Sf21 insect cells at 1 uM using JAK3tide as substrate in presence of [gamma-33P]-ATP or [gamma-32P]-ATP relative to control
# Chain of Tyrosine-protein kinase FRK (Homo sapiens) (P42685 whole entry, the tested form may be a part): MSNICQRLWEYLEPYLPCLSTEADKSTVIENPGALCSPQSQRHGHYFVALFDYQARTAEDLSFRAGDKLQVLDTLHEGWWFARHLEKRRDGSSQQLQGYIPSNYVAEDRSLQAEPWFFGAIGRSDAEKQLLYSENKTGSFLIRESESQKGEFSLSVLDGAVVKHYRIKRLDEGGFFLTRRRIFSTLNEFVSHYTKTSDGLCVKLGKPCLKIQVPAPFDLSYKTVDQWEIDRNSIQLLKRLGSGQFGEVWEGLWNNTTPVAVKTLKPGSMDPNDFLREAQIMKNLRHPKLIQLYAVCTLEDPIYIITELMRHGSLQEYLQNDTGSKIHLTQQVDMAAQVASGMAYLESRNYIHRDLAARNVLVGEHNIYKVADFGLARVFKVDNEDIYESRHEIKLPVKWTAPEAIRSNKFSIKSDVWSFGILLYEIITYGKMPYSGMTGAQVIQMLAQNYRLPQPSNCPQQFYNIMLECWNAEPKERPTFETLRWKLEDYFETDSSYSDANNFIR
# [19] = molecular target: Fibroblast growth factor receptor 1 (Homo sapiens, UniProt P11362); assay: Inhibition of recombinant human N-terminal GST-tagged FGFR1 (456 to 765 residues) expressed in baculovirus infected Sf21 insect cells at 1 uM using IGF-IRtide (12-527) as substrate in presence of [gamma-33P]-ATP or [gamma-32P]-ATP relative to control
# [20] = Cmax in CD-1 mouse at 3 mg/kg, iv; assay type: ADME, organism-based; parameters: dose 3 mg/kg, route intravenous; details: in vivo
# [21] = molecular target: Receptor-type tyrosine-protein kinase FLT3 (Homo sapiens) (UniProt P36888); assay: Inhibition of recombinant human N-terminal GST-tagged FLT3 (564 to end residues) expressed in baculovirus infected Sf21 insect cells at 1 uM using Abltide as substrate in presence of [gamma-33P]-ATP or [gamma-32P]-ATP relative to control
# [22] = Clearance in CD-1 mouse at 10 mg/kg, po; assay type: ADME, organism-based; details: in vivo
# MDA-MB-231 [23] = assay: Synergistic growth inhibition of human MDA-MB-231 cells assessed as combination index at 5 uM after 24 hrs in presence of paclitaxel by MTS assay; assay type: functional
# In short: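 MDA-MB-231 human breast adenocarcinoma cells were treated with the test agent, paclitaxel, or both together, and cell growth inhibition was measured. Synergy was expressed as a combination index (CI) calculated from the growth-inhibition data.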
compound,measurement,setting,value
Cc1cccc(Cn2nc(C)c3c(NC(=O)c4csc5c(N)ncnc45)cccc32)n1,inhibition,MDA-MB-231 [1],Dose-dependent effect
same,inhibition,[2],12%
same,IC50,[3],> 50 µM
same,IC50,Cytochrome P450 1A2,> 20 µM
same,IC50,[4],80 nM
same,inhibition,[5],-2%
same,inhibition,[6],> 60%
same,inhibition,[7],4%
same,bioavailability,[8],36%
same,Activity,MDA-MB-231 [9],Dose-dependent effect
same,inhibition,[10],14%
same,inhibition,[11],-10%
same,inhibition,[12],27%
same,half-life,[13],96 min
same,inhibition,[14],> 60%
same,inhibition,[15],20%
same,inhibition,[16],6%
same,inhibition,[17],2%
same,inhibition,[18],19%
same,inhibition,[19],> 60%
same,Cmax,[20],2550 ng/mL
same,inhibition,[21],59%
same,CL/F,[22],33.3 mL/min/kg
same,CI,MDA-MB-231 [23],<0.1
